Experimental data reported in PMC4561207 (Child's nervous system : ChNS : official journal of the …, 2015).

Test: Adverse events regardless of attribution
Format: in vivo, human
How it was run: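 Children with recurrent/refractory CNS tumours took oral drug once daily, continuously, in 28-day cycles. Dosing was stratified by EIACD use, with start/escalation levels 20–40 mg/m² (no EIACD) or 15–32 mg/m² (EIACD). Monitoring included weekly exam, serum chemistries, CBC and urine protein for 8 weeks, and TSH before each cycle. Events other than hypertension were graded by CTCAE v3, later v4.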

COc1cc2c(Oc3ccc4[nH]c(C)cc4c3F)ncnc2cc1OCCCN1CCCC1 [cediranib, Cediranib]
Abdominal pain, events (patients) (grade 1 AE): 5(5)
Acidosis, events (patients) (grade 1 AE): 7(5)
Alanine aminotransferase increased, events (patients) (grade 1 AE): 44(25)
Alkaline phosphatase increased, events (patients) (grade 1 AE): 4(3)
Anal mucositis, events (patients) (grade 1 AE): 1(1)
Anal pain, events (patients) (grade 1 AE): 1(1)
Anemia, events (patients) (grade 1 AE): 4(4)
Anorexia, events (patients) (grade 1 AE): 9(9)
Aspartate aminotransferase increased, events (patients) (grade 1 AE): 38(20)
Back pain, events (patients) (grade 1 AE): 4(3)
Blood bilirubin increased, events (patients) (grade 1 AE): 17(10)
Bone pain, events (patients) (grade 1 AE): 1(1)
Cardiac troponin I increased, events (patients) (grade 1 AE): 1(1)
Chest wall pain, events (patients) (grade 1 AE): 1(1)
Cholesterol high, events (patients) (grade 1 AE): 1(1)
Chronic kidney disease, events (patients) (grade 1 AE): 1(1)
Constipation, events (patients) (grade 1 AE): 7(4)
Cough, events (patients) (grade 1 AE): 4(4)
Creatinine increased, events (patients) (grade 1 AE): 3(2)
Dehydration, events (patients) (grade 1 AE): 2(2)
Depression, events (patients) (grade 1 AE): 3(3)
Diarrhea, events (patients) (grade 1 AE): 44(30)
Dizziness, events (patients) (grade 1 AE): 3(3)
Dry mouth, events (patients) (grade 1 AE): 1(1)
Dry skin, events (patients) (grade 1 AE): 1(1)
Dyspepsia, events (patients) (grade 1 AE): 3(3)
Edema face, events (patients) (grade 1 AE): 1(1)
Edema limbs, events (patients) (grade 1 AE): 2(2)
Endocrine disorders - Other, specify, events (patients) (grade 1 AE): 1(1)
Epistaxis, events (patients) (grade 1 AE): 6(5)
Eye disorders - Other, specify, events (patients) (grade 1 AE): 1(1)
Fatigue, events (patients) (grade 1 AE): 11(10)
Fecal incontinence, events (patients) (grade 1 AE): 2(2)
Fever, events (patients) (grade 1 AE): 2(2)
GGT increased, events (patients) (grade 1 AE): 1(1)
Gastritis, events (patients) (grade 1 AE): 2(2)
Gastrointestinal disorders - Other, specify, events (patients) (grade 1 AE): 1(1)
Headache, events (patients) (grade 1 AE): 21(12)
Hematuria, events (patients) (grade 1 AE): 5(3)
Hemoglobin increased, events (patients) (grade 1 AE): 11(6)
Hoarseness, events (patients) (grade 1 AE): 1(1)
Hypercalcemia, events (patients) (grade 1 AE): 6(3)
Hyperglycemia, events (patients) (grade 1 AE): 19(14)
Hyperkalemia, events (patients) (grade 1 AE): 3(3)
Hypermagnesemia, events (patients) (grade 1 AE): 14(9)
Hypernatremia, events (patients) (grade 1 AE): 8(5)
Hypertension, events (patients) (grade 1 AE): 21(14)
Hyperthyroidism, events (patients) (grade 1 AE): 2(2)
Hypoalbuminemia, events (patients) (grade 1 AE): 25(16)
Hypocalcemia, events (patients) (grade 1 AE): 23(14)
Hypoglycemia, events (patients) (grade 1 AE): 5(5)
Hypokalemia, events (patients) (grade 1 AE): 20(16)
Hypomagnesemia, events (patients) (grade 1 AE): 8(6)
Hyponatremia, events (patients) (grade 1 AE): 23(12)
Hypophosphatemia, events (patients) (grade 1 AE): 15(12)
Hypothyroidism, events (patients) (grade 1 AE): 10(10)
INR increased, events (patients) (grade 1 AE): 1(1)
Investigations - Other, specify, events (patients) (grade 1 AE): 2(2)
Joint effusion, events (patients) (grade 1 AE): 1(1)
Leukoencephalopathy, events (patients) (grade 1 AE): 1(1)
Lymphocyte count decreased, events (patients) (grade 1 AE): 13(10)
Malaise, events (patients) (grade 1 AE): 3(1)
Mucositis oral, events (patients) (grade 1 AE): 1(1)
Myalgia, events (patients) (grade 1 AE): 1(1)
Nausea, events (patients) (grade 1 AE): 18(13)
Nervous system disorders - Other, specify, events (patients) (grade 1 AE): 2(2)
Neutrophil count decreased, events (patients) (grade 1 AE): 13(8)
Non-cardiac chest pain, events (patients) (grade 1 AE): 2(2)
Oral pain, events (patients) (grade 1 AE): 2(2)
Pain in extremity, events (patients) (grade 1 AE): 6(5)
Pain, events (patients) (grade 1 AE): 3(3)
Palmar-plantar erythrodysesthesia syndrome, events (patients) (grade 1 AE): 4(4)
Platelet count decreased, events (patients) (grade 1 AE): 23(17)
Proteinuria, events (patients) (grade 1 AE): 22(14)
Rash acneiform, events (patients) (grade 1 AE): 2(2)
Rash maculo-papular, events (patients) (grade 1 AE): 6(5)
Rectal pain, events (patients) (grade 1 AE): 1(1)
Renal and urinary disorders - Other, specify, events (patients) (grade 1 AE): 1(1)
Respiratory, thoracic and mediastinal disorders - Other, specify, events (patients) (grade 1 AE): 1(1)
Serum amylase increased, events (patients) (grade 1 AE): 1(1)
Skin and subcutaneous tissue disorders - Other, specify, events (patients) (grade 1 AE): 1(1)
Stomach pain, events (patients) (grade 1 AE): 3(3)
Urinary frequency, events (patients) (grade 1 AE): 2(2)
Urinary retention, events (patients) (grade 1 AE): 2(2)
Vascular disorders - Other, specify, events (patients) (grade 1 AE): 2(2)
Voice alteration, events (patients) (grade 1 AE): 2(2)
Vomiting, events (patients) (grade 1 AE): 33(19)
Weight loss, events (patients) (grade 1 AE): 2(2)
White blood cell decreased, events (patients) (grade 1 AE): 17(14)
Abdominal pain, events (patients) (grade 2 AE): 5(5)
Alanine aminotransferase increased, events (patients) (grade 2 AE): 18(10)
Anemia, events (patients) (grade 2 AE): 1(1)
Anorexia, events (patients) (grade 2 AE): 6(6)
Arthralgia, events (patients) (grade 2 AE): 1(1)
Aspartate aminotransferase increased, events (patients) (grade 2 AE): 4(4)
Back pain, events (patients) (grade 2 AE): 1(1)
Blood bilirubin increased, events (patients) (grade 2 AE): 1(1)
Bone pain, events (patients) (grade 2 AE): 2(2)
Confusion, events (patients) (grade 2 AE): 1(1)
Constipation, events (patients) (grade 2 AE): 2(2)
Cough, events (patients) (grade 2 AE): 1(1)
Creatinine increased, events (patients) (grade 2 AE): 2(2)
Dehydration, events (patients) (grade 2 AE): 2(2)
Diarrhea, events (patients) (grade 2 AE): 16(11)
Dizziness, events (patients) (grade 2 AE): 2(1)
Dyspepsia, events (patients) (grade 2 AE): 1(1)
Dysphasia, events (patients) (grade 2 AE): 1(1)
Endocrine disorders - Other, specify, events (patients) (grade 2 AE): 1(1)
Fatigue, events (patients) (grade 2 AE): 10(10)
Fever, events (patients) (grade 2 AE): 1(1)
Flushing, events (patients) (grade 2 AE): 3(1)
Gastrointestinal disorders - Other, specify, events (patients) (grade 2 AE): 1(1)
Headache, events (patients) (grade 2 AE): 10(7)
Hemoglobin increased, events (patients) (grade 2 AE): 1(1)
Hydrocephalus, events (patients) (grade 2 AE): 2(2)
Hyperglycemia, events (patients) (grade 2 AE): 3(3)
Hypernatremia, events (patients) (grade 2 AE): 4(1)
Hypertension, events (patients) (grade 2 AE): 28(28)
Hypoalbuminemia, events (patients) (grade 2 AE): 9(7)
Hypocalcemia, events (patients) (grade 2 AE): 3(3)
Hypoglycemia, events (patients) (grade 2 AE): 1(1)
Hypomagnesemia, events (patients) (grade 2 AE): 1(1)
Hypophosphatemia, events (patients) (grade 2 AE): 6(4)
Hypothyroidism, events (patients) (grade 2 AE): 10(10)
Hypoxia, events (patients) (grade 2 AE): 1(1)
Intracranial hemorrhage, events (patients) (grade 2 AE): 4(4)
Lipase increased, events (patients) (grade 2 AE): 1(1)
Lymphocyte count decreased, events (patients) (grade 2 AE): 12(8)
Mucositis oral, events (patients) (grade 2 AE): 2(2)
Myalgia, events (patients) (grade 2 AE): 2(2)
Nausea, events (patients) (grade 2 AE): 4(4)
Nervous system disorders - Other, specify, events (patients) (grade 2 AE): 1(1)
Neutrophil count decreased, events (patients) (grade 2 AE): 8(5)
Non-cardiac chest pain, events (patients) (grade 2 AE): 1(1)
Pain in extremity, events (patients) (grade 2 AE): 3(3)
Pain, events (patients) (grade 2 AE): 1(1)
Palmar-plantar erythrodysesthesia syndrome, events (patients) (grade 2 AE): 10(7)
Pericardial effusion, events (patients) (grade 2 AE): 1(1)
Peripheral motor neuropathy, events (patients) (grade 2 AE): 2(2)
Platelet count decreased, events (patients) (grade 2 AE): 3(3)
Pleural effusion, events (patients) (grade 2 AE): 1(1)
Proteinuria, events (patients) (grade 2 AE): 15(14)
Respiratory, thoracic and mediastinal disorders - Other, specify, events (patients) (grade 2 AE): 1(1)
Reversible posterior leukoencephalopathy syndrome, events (patients) (grade 2 AE): 1(1)
Seizure, events (patients) (grade 2 AE): 3(3)
Skin and subcutaneous tissue disorders - Other, specify, events (patients) (grade 2 AE): 1(1)
Skin ulceration, events (patients) (grade 2 AE): 2(2)
Urinary retention, events (patients) (grade 2 AE): 1(1)
Vomiting, events (patients) (grade 2 AE): 6(6)
Weight loss, events (patients) (grade 2 AE): 2(2)
White blood cell decreased, events (patients) (grade 2 AE): 5(3)
Abdominal pain, events (patients) (grade 3 AE): 1(1)
Alanine aminotransferase increased, events (patients) (grade 3 AE): 7(6)
